Activity calls are given as the source filed them. No cut-off for these calls is given here.
Legend:
[1] = system: THP-1; assay: Increase in ABCA1 gene expression in THP1 cells at 1 uM relative to GW-3965; assay type: functional, Homo sapiens
Method in brief: (§1)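 THP-1 cells differentiated with 40 ng/mL PMA for 1 day, then switched to RPMI with 2% lipoprotein-deficient FBS. Compound added 6 h later at 1 or 10 µM in DMSO, incubated 24 h. ABCA1 mRNA by one-step TaqMan qRT-PCR, triplicate, multiplexed with 36B4; fold induction vs DMSO, expressed relative to reference dual agonist.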

[2] = target: T1, Oxysterols receptor LXR-beta (Homo sapiens) (UniProt P55055); assay: Agonist activity at GAL-linked human LXRbeta expressed in THP1 cells assessed as stimulation of co-activator recruitment by FRET assay relative to GW-3965; assay type: functional
T1 sequence (whole entry): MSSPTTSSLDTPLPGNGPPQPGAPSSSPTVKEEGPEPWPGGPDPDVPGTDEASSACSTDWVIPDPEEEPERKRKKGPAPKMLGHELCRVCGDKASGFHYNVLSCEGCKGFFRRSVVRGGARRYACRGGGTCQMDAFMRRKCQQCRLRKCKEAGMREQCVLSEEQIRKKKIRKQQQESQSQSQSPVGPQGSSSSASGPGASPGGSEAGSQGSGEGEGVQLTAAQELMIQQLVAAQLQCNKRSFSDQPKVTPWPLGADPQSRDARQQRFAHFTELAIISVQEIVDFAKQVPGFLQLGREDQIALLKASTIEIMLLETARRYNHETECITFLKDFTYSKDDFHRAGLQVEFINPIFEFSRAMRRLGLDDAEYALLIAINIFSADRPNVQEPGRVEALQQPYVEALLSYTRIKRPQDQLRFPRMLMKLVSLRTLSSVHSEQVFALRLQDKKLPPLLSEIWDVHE
Method in brief: (§2)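 Cell-free TR-FRET coactivator recruitment: 20 nM His-tagged hLXRα or hLXRβ, 300 nM biotinylated SRC-1 peptide, Eu-anti-His antibody, APC-streptavidin. 12-point curves from 20 µM; 1 h at 37 °C. Duplicate. %E = maximal coactivator recruitment relative to reference dual agonist in same experiment.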

[3] = target: T2, Oxysterols receptor LXR-alpha (Homo sapiens) (UniProt Q13133); assay: Agonist activity at GAL-linked human LXRalpha expressed in THP1 cells assessed as stimulation of co-activator recruitment by FRET assay relative to GW-3965; assay type: functional; method in brief: as §2
T2 sequence (whole entry): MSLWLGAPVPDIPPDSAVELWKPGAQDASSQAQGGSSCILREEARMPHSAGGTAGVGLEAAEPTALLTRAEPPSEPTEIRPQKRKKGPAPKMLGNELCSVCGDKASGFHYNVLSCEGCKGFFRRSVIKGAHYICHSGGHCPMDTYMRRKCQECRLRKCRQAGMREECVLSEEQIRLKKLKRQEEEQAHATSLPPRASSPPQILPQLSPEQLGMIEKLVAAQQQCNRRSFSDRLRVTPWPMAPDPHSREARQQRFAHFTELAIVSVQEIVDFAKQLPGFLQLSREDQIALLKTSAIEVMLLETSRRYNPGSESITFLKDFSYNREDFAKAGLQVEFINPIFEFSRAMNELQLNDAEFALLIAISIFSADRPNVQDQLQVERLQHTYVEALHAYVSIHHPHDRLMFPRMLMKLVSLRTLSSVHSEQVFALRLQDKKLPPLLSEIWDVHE

[4] = system: THP-1; assay: Increase in ABCA1 gene expression in THP1 cells at 10 uM relative to GW-3965; assay type: functional, Homo sapiens; method in brief: as §1
[5] = target: T3, Oxysterols receptor LXR-beta (Homo sapiens, UniProt P55055); assay: Agonist activity at GAL-linked human LXRbeta expressed in THP1 cells assessed as stimulation of co-activator recruitment by FRET assay; assay type: functional; method in brief: as §2
T3 sequence (P55055 whole entry): T1 sequence (whole entry)

[6] = target: T4, Oxysterols receptor LXR-alpha (Homo sapiens, UniProt Q13133); assay: Agonist activity at GAL-linked human LXRalpha expressed in THP1 cells assessed as stimulation of coactivator recruitment by FRET assay; assay type: functional; method in brief: as §2
T4 sequence (Q13133 whole entry): T2 sequence (whole entry)

[7] = target: T1, Oxysterols receptor LXR-beta (Homo sapiens); assay: Activity at human LXRbeta by Gal4 transactivation assay relative to GW-3965
Method in brief: (§3)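 GAL4 DBD fused to hLXRα or hLXRβ LBD in pcDNA3, co-transfected into HepG2 with luciferase reporter. Cells in DMEM with 10% lipoprotein-deficient FBS, 7.5 µM lovastatin, 100 µM mevalonic acid. Ligand added 24 h post-transfection as 11-point curves from 10 µM; luciferase read after 16 h. Run in quadruplicate. %E = max fold induction vs max fold induction of reference dual agonist in same experiment.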

[8] = target: T2, Oxysterols receptor LXR-alpha (Homo sapiens); assay: Displacement of [3H]T-0901317 from GAL-linked human LXRalpha expressed in THP1 cells at 20 uM by SPA relative to GW-3965; assay type: cell-based; details: THP-1
Method in brief: (§4)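 Scintillation proximity displacement with His-tagged hLXRα or hLXRβ LBD (200 ng/well) and 30 nM [3H]T0901317. Beads 0.2 mg/well in phosphate buffer with EDTA, NaCl, DTT, CHAPS, 10% glycerol. 12-point curves from 20 µM; shaken 3 h at room temperature. No-competitor wells = 100% binding; nonspecific binding without protein. Efficacy = maximal displacement relative to reference dual agonist.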

[9] = target: T1, Oxysterols receptor LXR-beta (Homo sapiens); assay: Displacement of [3H]T-0901317 from GAL-linked human LXRbeta expressed in THP1 cells at 20 uM by SPA relative to GW-3965; assay type: cell-based; details: THP-1; method in brief: as §4
[10] = target: T2, Oxysterols receptor LXR-alpha (Homo sapiens); assay: Activity at human LXRalpha by Gal4 transactivation assay relative to GW-3965; method in brief: as §3
[11] = system: Hepatocyte; assay: Induction on FAS gene expression in human primary hepatocytes at 1 uM; assay type: functional, cell-based
Method in brief: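 Primary human hepatocytes treated with 1 µM compound; FAS mRNA measured by TaqMan-based qRT-PCR.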

Row | SMILES | Activity [1] [%] | Efficacy [2] [%] | Efficacy [3] [%] | Activity [4] [%] | EC50 [5] [nM] | EC50 [6] [nM] | Efficacy [7] [%] | Activity [2] [%] | Efficacy [8] [%] | Efficacy [9] [%] | Efficacy [10] [%] | Activity [11]
1 | COc1cccc(C2SC(c3ccc(F)cc3)=NN2C(=O)c2c(F)ccc(F)c2F)c1OC (centres undefined) | 35 | 74 | < 15 | 42 | 970 |  |  |  |  |  |  | 
2 | O=C(c1c(F)cc(F)cc1F)N1N=C(c2ccc(F)cc2)SC1c1ccccc1OC(F)F (centres undefined) | 26 | 90 | 76 |  | 150 | 1900 |  |  |  |  |  | 
3 | COc1cccc(C2SC(c3ccc(F)c(F)c3)=NN2C(=O)c2cccc(F)c2)c1OC (centres undefined) | 27 | 83 | 30 | 47 | 560 | 1500 |  |  |  |  |  | 
4 | COc1cccc(C2SC(c3ccc(F)cc3)=NN2C(=O)c2cc(F)c(F)cc2F)c1OC (centres undefined) | 30 | 40 | < 15 | 48 | 600 |  |  |  |  |  |  | 
5 | COc1ccccc1C1(C)SC(c2ccc(F)cc2)=NN1C(=O)c1c(F)cc(F)cc1F (centres undefined) |  | 50 | < 15 |  | 4000 |  |  |  |  |  |  | 
6 | COc1cccc(C2SC(c3ccc(F)cc3)=NN2C(=O)c2cc(F)ccc2C)c1OC (centres undefined) | 21 | 90 | 46 | 32 | 140 | 2400 |  |  |  |  |  | 
7 | O=C(c1c(F)cc(F)cc1F)N1N=C(c2ccc(Cl)cc2)SC1c1cccc2c1OC(F)(F)O2 (centres undefined) | 35 | 74 | 71 | 61 | 800 | 3900 |  |  |  |  |  | 
8 | O=C(c1c(F)cc(F)cc1F)N1N=C(c2ccc(Cl)cc2)SC1c1ccccc1OC(F)(F)F (centres undefined) |  | 31 | < 15 | 23 | 3400 |  |  |  |  |  |  | 
9 | COc1cccc([C@@H]2SC(c3ccc(Cl)cc3)=NN2C(=O)c2c(F)cc(F)cc2F)c1OC | 0 |  | < 15 | 0 |  |  | < 15 | < 15 | < 15 | < 15 | < 15 | 
10 | COc1cccc(C2SC(c3ccc(Cl)cc3)=NN2C(=O)c2ccccc2F)c1OC (centres undefined) |  | 48 | < 15 |  | 7700 |  |  |  |  |  |  | 
11 | COc1cccc(C2SC(c3ccc(Cl)c(Cl)c3)=NN2C(=O)c2c(F)cc(F)cc2F)c1OC (centres undefined) | 18 | 51 | < 15 | 46 | > 10000 |  |  |  |  |  |  | 
12 | COc1cccc(C2SC(c3ccc(F)cc3)=NN2C(=O)c2cc(F)c(F)c(OC)c2F)c1OC (centres undefined) | 30 | 100 | 64 | 59 | 81 | 700 |  |  |  |  |  | 
13 | COc1cccc(C2SC(c3ccc(F)cc3)=NN2C(=O)c2cc(F)cc(F)c2)c1OC (centres undefined) | 21 | 95 | 40 | 37 | 470 | 2100 |  |  |  |  |  | 
14 | O=S(=O)(c1ccccc1)N(CC(F)(F)F)c1ccc(C(O)(C(F)(F)F)C(F)(F)F)cc1 |  |  |  |  |  |  |  |  |  |  |  | Active
15 | COc1cccc(C2SC(c3ccc(Cl)cc3)=NN2C(=O)c2ccc(F)cc2F)c1OC (centres undefined) | 23 | 80 | 50 | 40 | 980 | 6700 |  |  |  |  |  | 
16 | COc1cc(F)ccc1C1SC(c2ccc(F)cc2)=NN1C(=O)c1c(F)cc(F)cc1F (centres undefined) | 99 | 100 | 92 | 59 | 6 | 70 |  |  |  |  |  | 
17 | COc1cc(F)c(C(=O)N2N=C(c3ccc(F)cc3)SC2c2cccc(OC)c2OC)c(F)c1 (centres undefined) | 81 | 100 | 47 | 42 | 170 | 900 |  |  |  |  |  | 
18 | COc1cccc(C2SC(c3ccc(F)cc3)=NN2C(=O)c2c(F)cc(Br)cc2F)c1OC (centres undefined) |  | 92 | 43 | 42 | 160 | 900 |  |  |  |  |  | 
19 | COc1ccccc1C1SC(c2ccc(Cl)cc2)=NN1C(=O)c1c(F)cc(F)cc1F (centres undefined) | 57 | 110 | 80 | 54 | 35 | 180 |  |  |  |  |  | 
20 | COc1cccc(C2SC(c3ccc(Cl)cc3)=NN2C(=O)c2ccccc2)c1OC (centres undefined) |  |  | < 15 |  |  |  |  | < 15 |  |  |  | 
21 | COc1cccc(C2SC(c3ccc(Cl)cc3)=NN2C(=O)c2c(F)cc(F)cc2F)c1 (centres undefined) |  | 60 | < 15 |  | 3700 |  |  |  |  |  |  | 
22 | COc1cccc(C2SC(c3ccc(F)cc3)=NN2C(=O)c2cccc(Cl)c2)c1OC (centres undefined) | 13 | 82 | < 15 | 36 | 250 |  |  |  |  |  |  | 
23 | COc1cccc(C2SC(c3ccc(C)cc3)=NN2C(=O)c2c(F)cc(F)cc2F)c1OC (centres undefined) | 24 | 98 | 52 | 34 | 200 | 1400 |  |  |  |  |  | 
